Source: ChEMBL document CHEMBL1129458, “Indole inhibitors of human nonpancreatic secretory phospholipase A2. 3. Indole-3-glyoxamides” (J Med Chem, 1996)

Columns and labels:
[1] = target: T1, Phospholipase A2, membrane associated (Homo sapiens, UniProt P14555); test: Inhibition of human nonpancreatic secretory Phospholipase A2 through chromogenic assay
T1 sequence (P14555 whole entry): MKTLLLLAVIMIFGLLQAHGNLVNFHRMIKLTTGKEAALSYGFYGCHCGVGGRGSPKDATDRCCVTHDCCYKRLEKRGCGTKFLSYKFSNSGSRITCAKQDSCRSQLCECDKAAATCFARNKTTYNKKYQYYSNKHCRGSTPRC

[2] = target: Phospholipase A2, major isoenzyme (Sus scrofa, UniProt P00592); test: Compound was tested for inhibition of porcine secretory pancreatic Phospholipase A2
Sequence of Phospholipase A2, major isoenzyme (P00592 whole entry): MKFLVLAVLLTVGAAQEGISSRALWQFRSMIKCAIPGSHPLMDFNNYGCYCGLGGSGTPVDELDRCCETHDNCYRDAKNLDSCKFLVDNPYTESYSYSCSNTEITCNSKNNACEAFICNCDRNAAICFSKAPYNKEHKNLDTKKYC

[3] = species: Cavia porcellus; test: Inhibition of Phospholipase A2 induced contraction of GP lung tissue; assay type: functional
How it was run: (§1)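 Guinea pig lung pleural strips were contracted with either hnps-PLA2 or arachidonic acid, the latter serving as the control challenge for selectivity. Antagonism is given as KB.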

[4] = target: Phospholipase A2 (Homo sapiens, UniProt P04054); test: Compound was tested for inhibition of human secretory pancreatic Phospholipase A2
Sequence of Phospholipase A2 (P04054 whole entry): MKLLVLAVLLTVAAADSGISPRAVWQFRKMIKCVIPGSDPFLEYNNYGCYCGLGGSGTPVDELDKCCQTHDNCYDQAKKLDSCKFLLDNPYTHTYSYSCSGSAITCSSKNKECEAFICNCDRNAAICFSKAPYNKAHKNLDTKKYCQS

[5] = target: T1, Phospholipase A2, membrane associated; test: Inhibition of human nonpancreatic secretory Phospholipase A2 through DOC/PC assay
How it was run: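 hnps-PLA2 (10 ng per tube; 3 nM) was preincubated with test compound in DMSO in pH 8 Tris buffer with 0.2 M NaCl, 2 mM CaCl2 and fatty-acid-free BSA. The substrate was sonicated mixed micelles (final 3 mM deoxycholate/1 mM PC) with [14C]-palmitoyl-oleoyl-PC. Reactions ran 1 h at 40 °C and were stopped with Dole reagent. Released [14C]oleic acid was extracted with heptane/silica and counted. IC50 was calculated against diluent controls.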

[6] = Mole fraction is the IC50 concentration divided by the total lipid concentration (4000 uM) in DOC/PC assay; assay type: functional
How it was run: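 The value is a mole fraction: the DOC/PC assay IC50 (3 nM hnps-PLA2; 3 mM DOC/1 mM [14C]PC micelles; 1 h at 40 °C; released [14C]oleic acid counted) divided by the total lipid concentration of 4000 µM.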

[7] = Mole fraction of the IC50 concentration of compound divided by the total lipid concentration (1230 uM) in a chromogenic assay; assay type: functional
[8] = species: Cavia porcellus; test: Inhibition Arachidonic acid(AA) induced contraction of GP lung tissue; assay type: functional; how it was run: as §1
[9] = target: T1, Phospholipase A2, membrane associated; test: Compound was evaluated to inhibit human nonpancreatic secretory Phospholipase A2 through chromogenic assay; assay type: functional
How it was run: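 Chromogenic hnps-PLA₂ hydrolysis assay with 16 nM enzyme and 1.23 mM (1230 µM) total lipid substrate. IC₅₀ was determined, and the mole-fraction value is the IC₅₀ divided by the total lipid concentration.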

Work on Cc1c(C(=O)C(N)=O)c2c(OCC(=O)O)cccc2n1Cc1ccccc1 yielded an IC50 [1] of 11 nM, an IC50 [2] of 15 nM and a KB [3] of 0.14 µM. The IC50 [4] was 761 nM, the IC50 [5] was 19 nM and the Mole fraction [6] was 4.8e-06. It also gave a Mole fraction [7] of 8.9e-06 and an ED50 [8] of over 10000 nM.
In the case of Cc1c(C(=O)C(N)=O)c2c(OCC(=O)O)cccc2n1Cc1ccc(-c2ccccc2)cc1, the IC50 [1] is reported as 43 nM, the IC50 [4] is reported as 1090 nM and the IC50 [5] is reported as 150 nM. The Mole fraction [6] was 3.8e-05 and the Mole fraction [7] was 3.6e-05.
CCc1c(C(=O)C(N)=O)c2c(OC(C)(C)C(=O)O)cccc2n1Cc1ccccc1 gave an IC50 [1] of 25 nM, a KB [3] of 0.143 µM and an IC50 [5] of 29 nM. The Mole fraction [6] was 7.3e-06, the Mole fraction [7] was 2.1e-05 and the ED50 [8] was over 30000 nM.
With Cc1c(C(=O)C(N)=O)c2c(OCC(=O)O)cccc2n1Cc1ccc(F)cc1 the IC50 [1] was 30 nM, the KB [3] was 0.11 µM and the IC50 [5] was 74 nM. It also gave a Mole fraction [6] of 1.9e-05, a Mole fraction [7] of 2.5e-05 and an ED50 [8] of over 30000 nM.
Compound CCc1c(C(=O)C(N)=O)c2c(SCC(=O)O)cccc2n1Cc1ccccc1 has an IC50 [1] of 145 nM, an IC50 [5] of 210 nM and a Mole fraction [6] of 5.3e-05. It also gave a Mole fraction [7] of 0.00012.
CCc1c(C(=O)C(N)=O)c2cc(OCCCC(=O)O)ccc2n1Cc1ccccc1 gave a Mole fraction [7] of 0.00017.
With NC(=O)C(=O)c1c(C2CC2)n(Cc2ccccc2-c2ccccc2)c2cccc(OCC(=O)O)c12 the IC50 [1] was 6 nM, the KB [3] was 0.075 µM and the IC50 [5] was 23 nM. For the same compound, the Mole fraction [6] was 5.8e-06, the Mole fraction [7] was 5e-06 and the ED50 [8] was over 10000 nM.
Cc1c(C(=O)C(N)=O)c2c(OCC(=O)O)cccc2n1Cc1c(Cl)cccc1Cl showed a KB [3] of 0.077 µM, an IC50 [5] of 22 nM and a Mole fraction [6] of 5.5e-06. For the same compound, the Mole fraction [7] was 5e-06 and the ED50 [8] was over 30000 nM.
Compound CCc1c(C(=O)C(N)=O)c2c(OCC(=O)O)cccc2n1Cc1ccccc1-c1ccccc1 has an IC50 [1] of 6 nM, a KB [3] of 0.057 µM and an IC50 [5] of 6 nM. It also gave a Mole fraction [6] of 1.5e-06, a Mole fraction [7] of 5e-06 and an ED50 [8] of 30000 nM.
Compound Cc1c(C(=O)C(N)=O)c2c(OC(C)C(=O)O)cccc2n1Cc1ccccc1 (stereo unspecified) has an IC50 [1] of 10 nM, a KB [3] of 0.145 µM and a Mole fraction [6] of 2.3e-06. It also gave a Mole fraction [7] of 8.1e-06 and an ED50 [8] of over 30000 nM.
Compound Cc1c(C(=O)C(N)=O)c2c(OCC(=O)O)cccc2n1Cc1cccc(-c2ccccc2)c1 has an IC50 [1] of 9 nM, an IC50 [2] of 7 nM and an IC50 [4] of 570 nM. The IC50 [5] was 8 nM, the Mole fraction [6] was 2e-06 and the Mole fraction [7] was 7.3e-06.
Work on CCc1c(C(=O)C(N)=O)c2c(O[C@@H](C)C(=O)O)cccc2n1Cc1ccccc1 yielded an IC50 [1] of 141 nM and a Mole fraction [7] of 0.00011.
C=CCc1ccc2c(c1OCC(=O)O)c(C(=O)C(N)=O)c(CC)n2Cc1ccccc1 showed an IC50 [1] of 1620 nM and a Mole fraction [7] of 0.013.
Compound CCCc1ccc2c(c1OCC(=O)O)c(C(=O)C(N)=O)c(CC)n2Cc1ccccc1 has an IC50 [1] of 2070 nM and a Mole fraction [7] of 0.0017.
Work on CCCc1c(C(=O)C(N)=O)c2c(OCC(=O)O)cccc2n1Cc1ccccc1-c1ccccc1 yielded a Mole fraction [7] of 6.7e-05.
CCc1c(C(=O)C(N)=O)c2c(OC(C)C(=O)O)cccc2n1Cc1ccccc1 (stereo unspecified) gave an IC50 [1] of 11 nM, a KB [3] of 0.21 µM and an IC50 [5] of 13 nM. The Mole fraction [6] was 3.3e-06, the Mole fraction [7] was 8.9e-06 and the ED50 [8] was 3160 nM.
For Cc1c(C(=O)C(N)=O)c2c(O[C@@H](C)C(=O)O)cccc2n1Cc1ccccc1, the IC50 [1] was 188 nM, the IC50 [5] was 136 nM and the Mole fraction [6] was 3.4e-05. The Mole fraction [7] was 0.00015.
For Cc1ccccc1Cn1c(C)c(C(=O)C(N)=O)c2c(OCC(=O)O)cccc21, the IC50 [1] was 15 nM, the KB [3] was 0.154 µM and the IC50 [5] was 45 nM. The Mole fraction [6] was 1.1e-05, the Mole fraction [7] was 1.3e-05 and the ED50 [8] was over 30000 nM.
With CCc1c(C(=O)C(N)=O)c2c(OCC(=O)O)cccc2n1S(=O)(=O)c1ccccc1 the KB [3] was 0.316 µM, the IC50 [9] was 28 nM and the Mole fraction [7] was 2.3e-05.
Work on Cc1c(C(=O)C(N)=O)c2c(O[C@H](C)C(=O)O)cccc2n1Cc1ccccc1 yielded an IC50 [1] of 11 nM, an IC50 [5] of 6 nM and a Mole fraction [6] of 1.5e-06. It also gave a Mole fraction [7] of 8.9e-06.
CCc1c(C(=O)C(N)=O)c2c(OCC(N)=O)cccc2n1Cc1ccccc1 showed an IC50 [1] of 124 nM and a Mole fraction [7] of 0.0001.
Cc1c(C(=O)C(N)=O)c2c(OCC(=O)O)cccc2n1Cc1ccccc1Cl gave an IC50 [1] of 9 nM, a KB [3] of 0.1 µM and an IC50 [5] of 25 nM. It also gave a Mole fraction [6] of 6.3e-06, a Mole fraction [7] of 7.3e-06 and an ED50 [8] of over 30000 nM.
